Type in all cases: functional
The test system of assay [1] is Aspergillus fumigatus. As to the kind of experiment: Antimicrobial activity against Aspergillus fumigatus isolate 40 after 48 hrs by Etest. The settings on record: isolate 40, 48 h. In outline:
(§1)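 Posaconazole Etest strips on RPMI 1640 agar with 2% glucose, pH 7.0, run per the strip maker's instructions. Incubated at 35°C. MIC read at 24 h and at 48 h, matching the time in each line.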

The subject of assay [2] is Aspergillus fumigatus. As to the kind of experiment: Antimicrobial activity against Aspergillus fumigatus isolate 36 by CLSI M38-A2 broth microdilution method. An outline of the steps:
(§2)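 CLSI M38-A2 broth microdilution with posaconazole. MIC taken as the lowest concentration with no visible growth at 48 h. C. parapsilosis ATCC 22019 and C. krusei ATCC 6258 were included as QC strains in every run.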
In general terms: In broth dilution the organism is exposed to a series of concentrations in liquid medium.

Assay [3] concerns Aspergillus fumigatus. As to the kind of experiment: Antimicrobial activity against Aspergillus fumigatus isolate 16 by oxygen consumption method. In outline: (§3)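 Conidial suspension in RPMI 1640 broth with posaconazole at 0.25 and 2 μg/ml. Tubes agitated 12 h at 37°C in a biological oxygen monitor. Available oxygen was monitored continuously, and the MIC was assigned from the oxygen quantification.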

Assay [4] has as its system Aspergillus fumigatus. As to the kind of experiment: Antimicrobial activity against Aspergillus fumigatus isolate 22 after 24 hrs by Etest. The note with it: isolate 22, 24 h. An outline of the steps:
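Etest strips on RPMI 1640 agar with 2% glucose, pH 7.0, run per manufacturer's instructions. Incubated at 35°C; MIC read at 24 h.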

The test system of assay [5] is Aspergillus fumigatus. As to the kind of experiment: Antimicrobial activity against Aspergillus fumigatus isolate 18 by oxygen consumption method. In outline:
as §3

For assay [6], the system named is Aspergillus fumigatus. As to the kind of experiment: Antimicrobial activity against Aspergillus fumigatus isolate 21 by CLSI M38-A2 broth microdilution method. In outline: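 Reference broth microdilution per CLSI M38-A2. MIC read as absence of visible growth at 48 h. C. parapsilosis ATCC 22019 and C. krusei ATCC 6258 QC strains run in each test session.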
For assay [7], the system named is Aspergillus fumigatus. As to the kind of experiment: Antimicrobial activity against Aspergillus fumigatus isolate 8 by oxygen consumption method.
Assay [8] relates to Aspergillus fumigatus. As to the kind of experiment: Antimicrobial activity against Aspergillus fumigatus isolate 22 after 48 hrs by Etest. The settings on record: isolate 22, 48 h. An outline of the steps: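 Etest strips on RPMI 1640 agar with 2% glucose, pH 7.0, run per manufacturer's instructions. Incubated at 35°C; MIC read at 48 h.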
For assay [9], the system named is Aspergillus fumigatus. As to the kind of experiment: Antimicrobial activity against Aspergillus fumigatus isolate 41 after 48 hrs by Etest. The note with it: isolate 41, 48 h. In outline: as §1
Assay [10] has as its system Aspergillus fumigatus. As to the kind of experiment: Antimicrobial activity against Aspergillus fumigatus isolate 6 after 48 hrs by Etest. The note with it: isolate 6, 48 h.
Assay [11] relates to Aspergillus fumigatus. As to the kind of experiment: Antimicrobial activity against Aspergillus fumigatus isolate 15 by oxygen consumption method. An outline of the steps:
as §3

Assay [12] concerns Aspergillus fumigatus. As to the kind of experiment: Antimicrobial activity against Aspergillus fumigatus isolate 13 by CLSI M38-A2 broth microdilution method. In outline: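 Posaconazole broth microdilution follows CLSI M38-A2. The MIC is the lowest concentration with no visible growth at 48 h. Candida parapsilosis ATCC 22019 and Candida krusei ATCC 6258 were included as QC strains in every run.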

The test system of assay [13] is Aspergillus fumigatus. As to the kind of experiment: Antimicrobial activity against Aspergillus fumigatus isolate 20 after 24 hrs by Etest. The note with it: isolate 20, 24 h. An outline of the steps: (§4)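 Posaconazole Etest strips placed on RPMI 1640 agar with 2% glucose, pH 7.0, and run per the strip maker's instructions. Incubation at 35°C, with the MIC read at 24 h and at 48 h.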

For assay [14], the system named is Aspergillus fumigatus. As to the kind of experiment: Antimicrobial activity against Aspergillus fumigatus isolate 17 after 24 hrs by Etest. The settings on record: isolate 17, 24 h. An outline of the steps:
as §4

For assay [15], the system named is Aspergillus fumigatus. As to the kind of experiment: Antimicrobial activity against Aspergillus fumigatus isolate 41 by CLSI M38-A2 broth microdilution method. An outline of the steps: as §2
The test system of assay [16] is Aspergillus fumigatus. As to the kind of experiment: Antimicrobial activity against Aspergillus fumigatus isolate 9 after 24 hrs by Etest. The note with it: isolate 9, 24 h.
For assay [17], the system named is Aspergillus fumigatus. As to the kind of experiment: Antimicrobial activity against Aspergillus fumigatus isolate 16 after 48 hrs by Etest. The settings on record: isolate 16, 48 h. An outline of the steps: as §4
Assay [18] concerns Aspergillus fumigatus. As to the kind of experiment: Antimicrobial activity against Aspergillus fumigatus isolate 37 by oxygen consumption method. In outline: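 Conidial suspension in RPMI 1640 broth, tested at two posaconazole levels (0.25 and 2 μg/ml). Agitated for 12 h at 37°C in a biological oxygen monitor. MIC derived from continuous monitoring and quantification of the available oxygen.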

Each structure is given as a SMILES string. Converted amounts (≈) assume the structure as drawn.

Broadly, the MIC is the lowest concentration that inhibits growth of the organism. Low readings indicate greater potency, high ones weaker potency. For `CC[C@@H]([C@H](C)O)n1ncn(-c2ccc(N3CCN(c4ccc(OC[C@@H]5CO[C@@](Cn6cncn6)(c6ccc(F)cc6F)C5)cc4)CC3)cc2)c1=O` [POSACONAZOLE], the MIC is 0.25 µg/mL (≈ 0.357 µM) in [1]; 0.125 µg/mL (≈ 0.178 µM) in [2]; no less than 0.5 µg/mL in assay [3]; 0.25 µg/mL (≈ 0.357 µM) in [4]; no more than 0.25 µg/mL in assay [5]; 0.125 µg/mL (≈ 0.178 µM) in assay [6]. The MIC in assay [7] was no less than 0.5 µg/mL; in assay [8] it was 0.25 µg/mL (≈ 0.357 µM); in assay [9], no more than 0.03 µg/mL; in [10] it was 4 µg/mL (≈ 5.71 µM); in assay [11], no more than 0.25 µg/mL; in [12], 0.125 µg/mL (≈ 0.178 µM). Further, the MIC in [13] is 0.25 µg/mL (≈ 0.357 µM); in assay [14], 0.125 µg/mL (≈ 0.178 µM); in assay [15], 0.06 µg/mL (≈ 0.0856 µM); in assay [16] it was 0.25 µg/mL (≈ 0.357 µM); in [17] it was 0.25 µg/mL (≈ 0.357 µM); in [18] it was no more than 0.25 µg/mL.

Source of the values: ChEMBL document CHEMBL1649256, “Comparison of assessment of oxygen consumption, Etest, and CLSI M38-A2 broth microdilution methods for evaluation of the susceptibility of Aspergillus fumigatus to posaconazole” (2009).
